The target of test [1] is T1, Polyunsaturated fatty acid 5-lipoxygenase (Homo sapiens, UniProt P09917).
T1 sequence (P09917 whole entry): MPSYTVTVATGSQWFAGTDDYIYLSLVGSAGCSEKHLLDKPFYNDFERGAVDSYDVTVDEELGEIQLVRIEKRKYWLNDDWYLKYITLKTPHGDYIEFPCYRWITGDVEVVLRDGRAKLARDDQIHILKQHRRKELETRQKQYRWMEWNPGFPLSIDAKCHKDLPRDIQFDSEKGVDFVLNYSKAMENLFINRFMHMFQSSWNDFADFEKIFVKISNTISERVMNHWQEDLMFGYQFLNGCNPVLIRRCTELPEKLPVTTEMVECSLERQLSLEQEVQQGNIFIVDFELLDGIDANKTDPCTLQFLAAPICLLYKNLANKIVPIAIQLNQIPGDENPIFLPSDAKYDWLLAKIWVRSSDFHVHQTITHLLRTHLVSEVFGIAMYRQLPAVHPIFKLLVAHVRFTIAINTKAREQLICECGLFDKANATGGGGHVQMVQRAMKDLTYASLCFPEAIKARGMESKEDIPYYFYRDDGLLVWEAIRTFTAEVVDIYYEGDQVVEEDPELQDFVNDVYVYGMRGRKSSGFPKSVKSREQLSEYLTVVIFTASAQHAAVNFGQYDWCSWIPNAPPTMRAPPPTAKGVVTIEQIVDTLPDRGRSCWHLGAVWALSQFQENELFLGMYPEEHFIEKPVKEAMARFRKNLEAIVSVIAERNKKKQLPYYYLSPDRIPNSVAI
Briefly: In vitro inhibition of ionophore stimulated LTB4 release from human peripheral blood leukocytes. It is filed as functional. The essentials: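 Leukocytes from pooled human venous blood were isolated by plasmagel sedimentation and erythrocyte lysis, then set to 1×10^6 cells/mL in modified Eagle MEM. Cells were preincubated 5 min at 37 °C with DMSO vehicle or compound, then stimulated 5 min at 37 °C with A23187 (5 µL of 0.1 mM). Reaction stopped on ice with cold Ca-free PBS; supernatant LTB4 measured by [3H]RIA.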

The subject of test [2] is Mus musculus. Kind of test: In vivo 5-Lipoxygenase inhibitory activity by using mouse zymosan peritonitis model; inactive. In kind it is functional, organism-based. The essentials: (§1)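 CD-1 mice (18–25 g) received compound orally in 0.5% methyl cellulose, then 3 mg zymosan-A in 0.5 mL 0.9% saline ip 1 h later. Samples were held on ice ≥30 min and spun at 28000g for 15 min at 4 °C. Supernatants were dried under nitrogen and stored at −70 °C. LTC4 measured by [3H]RIA on a 1:20 dilution.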

For test [3], the target named is T1, Polyunsaturated fatty acid 5-lipoxygenase. Kind of test: In vitro effective concentration required to inhibit ionophore stimulated-human peripheral blood leukocytes; inactive. It is filed as functional.
For test [4], the system named is Mus musculus. Briefly: In vivo 5-Lipoxygenase inhibitory activity by using mouse zymosan peritonitis model. It is filed as functional, organism-based. Summed up: as §1

As for `CC(C)c1ccc2nc(SCCNC(=O)N(C)O)sc2c1`, the EC50 is 160 nM in test [1] and “Not Active” with Mus musculus [2]. Compound `CN(O)C(=O)CCSc1nc2ccccc2s1` showed an EC50 in test [1] of 39 nM. On to `O=C(NO)NCCSc1nc2cc(Cl)ccc2s1`, for which the results for the EC50 (in test [1]; in the test on Mus musculus [2]) were 24500 nM and “Not Active”, respectively. In test [1], `CN(O)C(=O)CSc1nc2ccccc2s1` displayed an EC50 of 70 nM. As for `CC(C)N(O)C(=O)NCCCSc1nc2ccccc2s1`, the EC50 in test [1] was 70 nM; in the test on Mus musculus [2], “Not Active”. For `CNC(=O)NCCSc1nc2ccccc2s1`, the EC50 result (in test [3]; in the test with Mus musculus [2]) was “Not Active” in each case. Consider `CNC(=O)CCSc1nc2ccccc2s1`, for which the EC50 entry in test [3] was “Not Active”.

`CN(O)C(=O)/C=C/Sc1nc2ccccc2s1` had an EC50 in test [1] of 130 nM. For `CCOc1ccc2nc(SCCNC(=O)N(O)C(C)C)sc2c1`, the EC50 in test [1] was 390 nM; in the test with Mus musculus [2], “Not Active”. As for `CON(C)C(=O)NCCSc1nc2ccccc2s1`, the EC50 result (in test [3]; in the test with Mus musculus [2]) was “Not Active” each time.

In the case of `CONC(=O)NCCSc1nc2ccccc2s1`, the EC50 entry (in test [3]; in the test with Mus musculus [2]) was “Not Active” each time.

For `CN(O)C(=O)NCSc1nc2ccccc2s1`, the EC50 in test [1] amounted to 1070 nM; in the test with Mus musculus [4], 65.9 mg/kg. For `CC(C)N(O)C(=O)NCCSc1nc2cc(Cl)ccc2s1`, the EC50 was 70 nM in test [1] and “Not Active” in the test with Mus musculus [2]. `CN(O)C(=O)CCSc1nc2cc(Cl)ccc2s1` had an EC50 in test [1] of 20 nM. In the case of `CN(O)C(=O)NCCSc1nc2cccc(Cl)c2s1`, the results for the EC50 (in test [1]; in the test with Mus musculus [2]) were 530 nM and “Not Active”, respectively. For `CC(C)N(O)C(=O)NCCSc1nc2ccccc2s1`, in that order: 130 nM and “Not Active”. Take `CN(O)C(=O)NCCSc1nc2cc(Cl)ccc2s1`: the EC50 in test [1] turned out to be 20 nM; in the test with Mus musculus [4], 23.1 mg/kg. With `O=C(NO)NCCSc1nc2ccccc2s1`, the EC50 in test [1] was 5200 nM; in the test on Mus musculus [2], “Not Active”. Turning to `CN(O)C(=O)NCCSc1nc2ccccc2s1`, the values for the EC50 (in test [1]; in the test with Mus musculus [4]) were 90 nM and 41 mg/kg, respectively. As for `CN(O)C(=O)NCCSc1nc2cc(C(F)(F)F)ccc2s1`, the EC50 is 3200 nM in test [1] and “Not Active” in the test on Mus musculus [2]. With `CCOc1ccc2nc(SCCNC(=O)N(C)O)sc2c1`, the EC50 in test [1] is 110 nM; with Mus musculus [2], “Not Active”. As for `CN(O)C(=O)NCCCSc1nc2ccccc2s1`, the results for the EC50 (in test [1]; in the test on Mus musculus [4]) were 45 nM and 23 mg/kg, respectively. In the test with Mus musculus [4], `NC1=NN(c2cccc(C(F)(F)F)c2)CC1` [BW-755C] registered an EC50 of 8.5 mg/kg.

As for `COc1ccc(-n2nc(CCC(=O)N(C)O)cc2-c2ccc(Cl)cc2)cc1` [TEPOXALIN], the EC50 amounted to 70 nM in test [1] and 44.5 mg/kg with Mus musculus [4]. On to `CC(c1cc2ccccc2s1)N(O)C(N)=O` (stereo not drawn) [ZILEUTON], for which the EC50 in the test with Mus musculus [4] was determined as 1.6 mg/kg.
